Activity calls are given as the source filed them. The calls are words filed in the database; no cut-off is given here.
Columns and labels:
[1] = tested on: Microglia; test: Antiinflammatory activity against Sprague-Dawley rat microglial cells assessed as inhibition of LPS-induced TNF-alpha production at 2.5 uM pretreated with compound for 1 hr followed by LPS stimulation for 24 hrs by ELISA; type: functional, cell-based; conditions: time 25.0 hrs
Procedure, shortened: (§1)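 Primary cortical rat microglia in DMSO (≤0.1%) or vehicle for 1 h, then 100 ng/mL LPS for 24 h. TNF-α and IL-1β in culture medium by ELISA against standard curves (pg/mL), expressed as % of LPS-stimulated cultures. Mean ± SEM of 3 independent experiments; one-way ANOVA, Holm-Sidak test.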

[2] = tested on: Microglia; test: Antiinflammatory activity against Sprague-Dawley rat microglial cells assessed as downregulation of IL-1 beta mRNA expression at 2.5 uM pretreated with compound for 1 hr followed by LPS stimulation for 6 hrs by real-time PCR analysis; type: functional, cell-based; conditions: time 7.0 hrs
Procedure, shortened: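 Primary cortical microglia (postnatal day 1 rat pups, shaken off mixed glial cultures, ~97% Iba1-positive). Compound (DMSO ≤0.1%) for 1 h, then 100 ng/mL ultra-pure E. coli LPS for 6 h. QIAzol RNA extraction, SuperScript IV reverse transcription, real-time PCR. Mean ± SEM, n = 3 in triplicate; one-way ANOVA, Holm-Sidak test.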

[3] = tested on: SH-SY5Y; test: Cytotoxicity against human SH-SY5Y cells assessed as decrease in cell viability at >2.5 uM incubated for 24 hrs by MTT assay; type: toxicity, cell-based
Procedure, shortened: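 SH-SY5Y, 2×10^4 cells/well, grown 24 h then exposed 24 h (1.25–40 μM) at 37 °C, 5% CO2. MTT 0.5 mg/mL in HBSS for 2 h, washed, formazan dissolved in isopropanol, read at 570 nm (reference 690 nm).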

[4] = tested on: SH-SY5Y; test: Antioxidant activity in human SH-SY5Y cells assessed as reduction in intracellular ROS formation at 2.5 uM incubated for 24 hrs followed by incubation with t-BuOOH for 30 mins by H2DCF-DA staining based fluorescence analysis; type: functional; conditions: time 24.5 hrs
Procedure, shortened: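 SH-SY5Y (2×10^4 cells/well) exposed to 2.5 μM for 24 h, loaded with H2DCF-DA 30 min at room temperature, probe removed, then challenged with 50 μM t-BuOOH 30 min at room temperature. Fluorescence ex 485/em 535 nm, expressed as % ROS increase. Three independent experiments; one-way ANOVA with Dunnett's test.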

[5] = tested on: Microglia; test: Antiinflammatory activity against Sprague-Dawley rat microglial cells assessed as inhibition of LPS-induced IL-1 beta production at 1 uM pretreated with compound for 1 hr followed by LPS stimulation for 24 hrs by ELISA; type: functional, cell-based; conditions: time 25.0 hrs; procedure, shortened: as §1
[6] = tested on: Microglia; test: Antiinflammatory activity against Sprague-Dawley rat microglial cells assessed as inhibition of LPS-induced TNF-alpha production at 1 to 2.5 uM pretreated with compound for 1 hr followed by LPS stimulation for 24 hrs by ELISA; type: functional, cell-based; conditions: dose 1-2.5 µM, time 25.0 hrs; procedure, shortened: as §1

Structure (SMILES): CCCCn1cc(C/C(C(=O)/C=C/c2ccc(OC)cc2)=C(O)\C=C\c2ccc(OC)cc2)nn1
- Activity [1]: Active
- Activity [2]: Active
- Activity [3]: Toxic
- inhibition at 2.5 µM [4]: 18%
- Activity [5]: Active
- Activity [6]: Active
